ChEMBL document CHEMBL4689842, “EUbOPEN Chemogenomics Library wave 1” (2021)

Test system: Fibroblast
Assay: Multiplex assay against human fibroblast
Format: toxicity, cell-based
Method in brief: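 Live cells carried four stains from seeding: Hoechst33342, BioTracker Green Microtubule Cytoskeleton Dye, MitoTracker Red and Annexin V Alexa Fluor 680. They were imaged on a CQ1 microscope at 37°C and 5% CO2 after compound addition. Using CellPathfinder machine-learning gating, cells were split into Hoechst high-intensity objects or normal cells, normal cells into healthy, pyknosed or fragmented nuclei, and pyknosed cells into mitotic or apoptotic; tubulin, mitochondrial-mass and membrane-permeability phenotypes are per cents of healthy-nucleus cells.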

[1] = 12 h, 1 µM, compound concentration 1 uM, replicate 1
[2] = 12 h, 1 µM, compound concentration 1 uM, replicate 2
[3] = 12 h, 10 µM, compound concentration 10 uM, replicate 1
[4] = 12 h, 10 µM, compound concentration 10 uM, replicate 2
[5] = 24 h, 1 µM, compound concentration 1 uM, replicate 1
[6] = 24 h, 1 µM, compound concentration 1 uM, replicate 2
[7] = 24 h, 10 µM, compound concentration 10 uM, replicate 1
[8] = 24 h, 10 µM, compound concentration 10 uM, replicate 2
[9] = 48 h, 1 µM, compound concentration 1 uM, replicate 1
[10] = 48 h, 1 µM, compound concentration 1 uM, replicate 2
[11] = 48 h, 10 µM, compound concentration 10 uM, replicate 1
[12] = 48 h, 10 µM, compound concentration 10 uM, replicate 2

SMILES: Oc1cccc(-c2nc(N3CCOCC3)c3oc4ncccc4c3n2)c1 [PI-103]
- Population Apoptotic (%) [1]: 64%
- Population Fragmented Nuclei (%) [1]: 32%
- Population Healthy Nuclei (%) [1]: 39%
- Population Hoechst High Intensity Objects (%) [1]: 12%
- Population Membrane Permeable-Phenotype (%) [1]: 14%
- Population Mitochondria Different-Phenotype (%) [1]: 1%
- Population Mitotic Cells (%) [1]: 36%
- Population Normal (%) [1]: 87%
- Population Pyknosed Nuclei (%) [1]: 28%
- Population Tubulin-Different-Phenotype (%) [1]: 17%
- Total Cell Count [1]: 199
- Population Apoptotic (%) [2]: 47%
- Population Fragmented Nuclei (%) [2]: 10%
- Population Healthy Nuclei (%) [2]: 63%
- Population Hoechst High Intensity Objects (%) [2]: 5%
- Population Membrane Permeable-Phenotype (%) [2]: 2%
- Population Mitochondria Different-Phenotype (%) [2]: 7%
- Population Mitotic Cells (%) [2]: 52%
- Population Normal (%) [2]: 94%
- Population Pyknosed Nuclei (%) [2]: 26%
- Population Tubulin-Different-Phenotype (%) [2]: 0%
- Total Cell Count [2]: 73
- Population Apoptotic (%) [3]: 70%
- Population Fragmented Nuclei (%) [3]: 34%
- Population Healthy Nuclei (%) [3]: 34%
- Population Hoechst High Intensity Objects (%) [3]: 23%
- Population Membrane Permeable-Phenotype (%) [3]: 33%
- Population Mitochondria Different-Phenotype (%) [3]: 16%
- Population Mitotic Cells (%) [3]: 29%
- Population Normal (%) [3]: 76%
- Population Pyknosed Nuclei (%) [3]: 30%
- Population Tubulin-Different-Phenotype (%) [3]: 77%
- Total Cell Count [3]: 135
- Population Apoptotic (%) [4]: 36%
- Population Fragmented Nuclei (%) [4]: 18%
- Population Healthy Nuclei (%) [4]: 39%
- Population Hoechst High Intensity Objects (%) [4]: 5%
- Population Mitochondria Different-Phenotype (%) [4]: 59%
- Population Mitotic Cells (%) [4]: 63%
- Population Normal (%) [4]: 94%
- Population Pyknosed Nuclei (%) [4]: 41%
- Population Tubulin-Different-Phenotype (%) [4]: 83%
- Total Cell Count [4]: 69
- Population Apoptotic (%) [5]: 64%
- Population Fragmented Nuclei (%) [5]: 30%
- Population Healthy Nuclei (%) [5]: 46%
- Population Hoechst High Intensity Objects (%) [5]: 14%
- Population Membrane Permeable-Phenotype (%) [5]: 18%
- Population Mitochondria Different-Phenotype (%) [5]: 5%
- Population Mitotic Cells (%) [5]: 35%
- Population Normal (%) [5]: 85%
- Population Pyknosed Nuclei (%) [5]: 22%
- Population Tubulin-Different-Phenotype (%) [5]: 30%
- Total Cell Count [5]: 189
- Population Apoptotic (%) [6]: 75%
- Population Fragmented Nuclei (%) [6]: 14%
- Population Healthy Nuclei (%) [6]: 69%
- Population Hoechst High Intensity Objects (%) [6]: 6%
- Population Membrane Permeable-Phenotype (%) [6]: 3%
- Population Mitochondria Different-Phenotype (%) [6]: 3%
- Population Mitotic Cells (%) [6]: 25%
- Population Normal (%) [6]: 93%
- Population Pyknosed Nuclei (%) [6]: 16%
- Population Tubulin-Different-Phenotype (%) [6]: 1%
- Total Cell Count [6]: 73
- Population Apoptotic (%) [7]: 66%
- Population Fragmented Nuclei (%) [7]: 32%
- Population Healthy Nuclei (%) [7]: 32%
- Population Hoechst High Intensity Objects (%) [7]: 32%
- Population Membrane Permeable-Phenotype (%) [7]: 37%
- Population Mitochondria Different-Phenotype (%) [7]: 12%
- Population Mitotic Cells (%) [7]: 33%
- Population Normal (%) [7]: 67%
- Population Pyknosed Nuclei (%) [7]: 36%
- Population Tubulin-Different-Phenotype (%) [7]: 70%
- Total Cell Count [7]: 111
- Population Apoptotic (%) [8]: 50%
- Population Fragmented Nuclei (%) [8]: 28%
- Population Healthy Nuclei (%) [8]: 24%
- Population Hoechst High Intensity Objects (%) [8]: 4%
- Population Membrane Permeable-Phenotype (%) [8]: 44%
- Population Mitochondria Different-Phenotype (%) [8]: 75%
- Population Mitotic Cells (%) [8]: 49%
- Population Normal (%) [8]: 95%
- Population Pyknosed Nuclei (%) [8]: 47%
- Population Tubulin-Different-Phenotype (%) [8]: 89%
- Total Cell Count [8]: 80
- Population Apoptotic (%) [9]: 33%
- Population Fragmented Nuclei (%) [9]: 33%
- Population Healthy Nuclei (%) [9]: 53%
- Population Membrane Permeable-Phenotype (%) [9]: 20%
- Population Mitochondria Different-Phenotype (%) [9]: 5%
- Population Mitotic Cells (%) [9]: 66%
- Population Pyknosed Nuclei (%) [9]: 12%
- Population Tubulin-Different-Phenotype (%) [9]: 22%
- Total Cell Count [9]: 163
- Population Apoptotic (%) [10]: 60%
- Population Fragmented Nuclei (%) [10]: 32%
- Population Healthy Nuclei (%) [10]: 62%
- Population Hoechst High Intensity Objects (%) [10]: 14%
- Population Membrane Permeable-Phenotype (%) [10]: 34%
- Population Mitochondria Different-Phenotype (%) [10]: 8%
- Population Mitotic Cells (%) [10]: 40%
- Population Normal (%) [10]: 85%
- Population Pyknosed Nuclei (%) [10]: 4%
- Population Tubulin-Different-Phenotype (%) [10]: 47%
- Total Cell Count [10]: 129
- Population Apoptotic (%) [11]: 46%
- Population Fragmented Nuclei (%) [11]: 35%
- Population Healthy Nuclei (%) [11]: 43%
- Population Hoechst High Intensity Objects (%) [11]: 33%
- Population Membrane Permeable-Phenotype (%) [11]: 34%
- Population Mitochondria Different-Phenotype (%) [11]: 12%
- Population Mitotic Cells (%) [11]: 53%
- Population Normal (%) [11]: 66%
- Population Pyknosed Nuclei (%) [11]: 20%
- Population Tubulin-Different-Phenotype (%) [11]: 68%
- Total Cell Count [11]: 110
- Population Apoptotic (%) [12]: 78%
- Population Fragmented Nuclei (%) [12]: 36%
- Population Healthy Nuclei (%) [12]: 42%
- Population Hoechst High Intensity Objects (%) [12]: 40%
- Population Membrane Permeable-Phenotype (%) [12]: 20%
- Population Mitochondria Different-Phenotype (%) [12]: 24%
- Population Mitotic Cells (%) [12]: 21%
- Population Normal (%) [12]: 59%
- Population Tubulin-Different-Phenotype (%) [12]: 58%
- Total Cell Count [12]: 114
